{"source": "ChEMBL document CHEMBL4364260", "about": "“Discovery of Ziresovir as a Potent, Selective, and Orally Bioavailable Respiratory Syncytial Virus Fusion Protein Inhibitor” (J Med Chem, 2019)", "key": {"[1]": {"test": "Plasma clearance in Wistar-Han rat at 2 mg/kg, iv or 10 mg/kg, po administered as single dose via gavage and measured up to 24 hrs by LC/MS/MS analysis", "assay_type": "ADME, organism-based", "procedure,_shortened": "(§1)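 Male Wistar-Han rats, single dose, 2 mg/kg iv and 10 mg/kg po, run by standard procedures.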"}, "[2]": {"system": "Human respirovirus 1", "test": "Antiviral activity against Human parainfluenza virus 1 infected in human Hep2 cells assessed as reduction in virus induced cytopathic effect after 5 days by CCK-8 assay", "assay_type": "functional, organism-based"}, "[3]": {"system": "Human respirovirus 3", "test": "Antiviral activity against Human parainfluenza virus 3 infected in human Hep2 cells assessed as reduction in virus induced cytopathic effect after 5 days by CCK-8 assay", "assay_type": "functional, organism-based"}, "[4]": {"test": "Antiviral activity against Human respiratory syncytial virus A strain Long infected in BALB/c mouse assessed as log reduction in virus titer in lung at 50 mg/kg, po BID administered up to 8 hrs for 4 days relative to control", "assay_type": "functional", "procedure,_shortened": "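Six-week-old female BALB/c mice, housed specific-pathogen-free, were anesthetized intraperitoneally with ketamine/xylazine and given RSV Long strain intranasally (5×10^5 PFU in 100 µL). Oral dosing was twice daily (0 h and 8 h) for 4 days, 12 mice per group. Mice were then euthanized with CO₂ and lungs harvested for viral titer, compared with vehicle.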"}, "[5]": {"test": "Oral bioavailability in Beagle dog at 10 mg/kg", "assay_type": "ADME, organism-based, Canis lupus familiaris", "conditions": "in vivo", "procedure,_shortened": "(§2)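 Beagle dog single-dose PK at 1 mg/kg iv and 10 mg/kg po, dosed as a solution in 12.5% captisol in water. Plasma clearance, Vss, iv T1/2, AUC and F were reported.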"}, "[6]": {"test": "Half-life in CD-1 mouse at 5 mg/kg, iv", "assay_type": "ADME, organism-based", "conditions": "in vivo", "procedure,_shortened": "(§3)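 Single-dose PK in CD-1 mice: 5 mg/kg iv, 50 mg/kg po. Dosed as a solution in 5% DMSO, 40% PEG400, 55% of 0.9% NaCl. Plasma CL, Vss, iv T1/2, AUC and F were derived.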"}, "[7]": {"test": "Antiviral activity against Human respiratory syncytial virus A 1177 clinical isolates infected in human Hep2 cells assessed as reduction in virus induced cytopathic effect in presence of 10% FBS after 5 days by CCK-8 assay", "assay_type": "functional, cell-based", "conditions": "human respiratory syncytial virus, 1177, HEp-2, 120 h", "procedure,_shortened": "(§4)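 HEp-2 cells seeded at 6000/well and infected the next day at MOI 0.02, a dose that gives about 90% CPE by day 5. Serial compound dilutions were present throughout, in standard medium with 10% FBS. Viability was read by CCK-8 at day 5, and EC50 is the concentration that cuts CPE by 50%.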"}, "[8]": {"system": "Human parainfluenza virus 2", "test": "Antiviral activity against Human parainfluenza virus 2 infected in human Hep2 cells assessed as reduction in virus induced cytopathic effect after 5 days by CCK-8 assay", "assay_type": "functional, organism-based", "conditions": "Human orthorubulavirus 2"}, "[9]": {"test": "Oral bioavailability in Sprague-Dawley rat at 10 mg/kg", "assay_type": "ADME, organism-based", "conditions": "in vivo", "procedure,_shortened": "(§5)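 Rat single-dose PK: 2 mg/kg iv and 10 mg/kg po. Compound was given as a solution in 5% DMSO/40% PEG400/55% of 0.9% saline. Plasma CL, Vss, iv half-life, AUC and oral bioavailability were reported.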"}, "[10]": {"test": "Ratio of AUC (0 to 24 hrs) in lung to plasma of CD-1 mouse at 10 mg/kg, po administered via gavage by LC-MS/MS analysis", "assay_type": "ADME, organism-based", "conditions": "read-out: Ratio AUC"}, "[11]": {"test": "AUC (0 to 24 hrs) in Wistar-Han rat at 10 mg/kg, po administered as single dose via gavage and measured up to 24 hrs by LC/MS/MS analysis", "assay_type": "ADME, organism-based", "parameters": "dose 10 mg/kg, time < 24 hr, route oral", "conditions": "in vivo", "procedure,_shortened": "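Single-dose PK in male Wistar-Han rats at 2 mg/kg iv or 10 mg/kg po, as a solution in 5% DMSO, 40% PEG400 and 55% 0.9% sodium chloride.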"}, "[12]": {"test": "Volume of distribution at steady state in Sprague-Dawley rat at 2 mg/kg, iv or 10 mg/kg, po", "assay_type": "ADME, organism-based", "conditions": "in vivo, read-out: Vdss", "procedure,_shortened": "as §5"}, "[13]": {"test": "Antiviral activity against Human respiratory syncytial virus A strain Long infected in human Hep2 cells assessed as reduction in virus induced cytopathic effect in presence of 10% FBS after 5 days by CCK-8 assay", "assay_type": "functional, cell-based", "conditions": "HEp-2, 120 h", "procedure,_shortened": "as §4"}, "[14]": {"test": "Oral bioavailability in Wistar-Han rat at 10 mg/kg administered as single dose via gavage and measured up to 24 hrs by LC/MS/MS analysis", "assay_type": "ADME, organism-based", "conditions": "in vivo", "procedure,_shortened": "as §1"}, "[15]": {"test": "Clearance in cynomolgus monkey at 2 mg/kg, iv or 10 mg/kg, po", "assay_type": "ADME, organism-based, Macaca fascicularis", "conditions": "in vivo", "procedure,_shortened": "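Cynomolgus monkeys got single doses of 2 mg/kg iv and 10 mg/kg po as a solution in 12.5% captisol in water. Plasma CL, Vss, iv T1/2, AUC and oral F were derived.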"}, "[16]": {"test": "Volume of distribution at steady state in CD-1 mouse at 5 mg/kg, iv or 50 mg/kg, po", "assay_type": "ADME, organism-based", "conditions": "in vivo, read-out: Vdss", "procedure,_shortened": "as §3"}, "[17]": {"test": "AUC (0 to 24 hrs) in Beagle dog at 10 mg/kg, po", "assay_type": "ADME, organism-based, Canis lupus familiaris", "parameters": "dose 10 mg/kg, time < 24 hr, route oral", "conditions": "in vivo", "procedure,_shortened": "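Single-dose PK. Dog received 1 mg/kg iv or 10 mg/kg po, and cynomolgus monkey received 2 mg/kg iv or 10 mg/kg po. Both were given as a solution in 12.5% captisol in water. Plasma AUC was taken from the oral arm, with CL, Vss, iv T1/2 and F also derived.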"}, "[18]": {"system": "Human orthopneumovirus", "test": "Antiviral activity against Human respiratory syncytial virus B18537 infected in human Hep2 cells assessed as reduction in virus induced cytopathic effect in presence of 10% FBS after 5 days by CCK-8 assay", "assay_type": "functional, organism-based", "conditions": "subgroup B / strain 18537, HEp-2, 120 h", "procedure,_shortened": "as §4"}, "[19]": {"test": "Cmax in CD-1 mouse plasma at 10 mg/kg/day, po administered via gavage and measured up to 24 hrs by LC/MS/MS analysis", "assay_type": "ADME, organism-based", "parameters": "dose 10 mg/kg/day, route oral"}, "[20]": {"test": "Oral bioavailability in CD-1 mouse at 50 mg/kg", "assay_type": "ADME, organism-based", "conditions": "in vivo", "procedure,_shortened": "as §3"}, "[21]": {"test": "Volume of distribution at steady state in Beagle dog at 1 mg/kg, iv or 10 mg/kg, po", "assay_type": "ADME, organism-based, Canis lupus familiaris", "conditions": "in vivo, read-out: Vdss", "procedure,_shortened": "as §2"}, "[22]": {"system": "Fusion glycoprotein F0 (Human respiratory syncytial virus A (strain A2)), P03420 [D489A]", "test": "Inhibition of Human respiratory syncytial virus Fusion protein D489A mutant expressed in Hep2 cells as reduction in virus induced cytopathic effect by CCK-8 assay", "assay_type": "cell-based", "procedure,_shortened": "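HEp-2 cells were seeded at 6000/well and infected with plaque-purified RSV carrying the F-protein mutation (D486N or D489A) at MOI 0.04, with serially diluted compound. Viability was read by CCK-8 absorbance at 450 nm/650 nm, and EC50/EC90 were derived from protection against virus-induced cytopathic effect.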"}, "[23]": {"test": "Clearance in Sprague-Dawley rat at 2 mg/kg, iv or 10 mg/kg, po", "assay_type": "ADME, organism-based", "conditions": "in vivo", "procedure,_shortened": "as §5"}, "[24]": {"system": "Influenza A virus", "test": "Antiviral activity against Influenza A virus H1N1 infected in human Hep2 cells assessed as reduction in virus induced cytopathic effect after 5 days by CCK-8 assay", "assay_type": "functional", "conditions": "H1N1, HEp-2, 120 h"}}, "note": "pEC50: −log10 of the molar value. The source made the active and inactive calls. The calls are words filed in the database; no cut-off is given here."}
{"smiles": "Cc1ccc2nc(N3CCS(=O)(=O)c4ccccc4C3)nc(NCC3(N)COC3)c2c1", "note": "[ZIRESOVIR]", "values": [{"measurement": "clearance", "setting": "[1]", "value": 58, "unit": "mL/min/kg"}, {"measurement": "Activity", "setting": "[2]", "value": "inactive"}, {"measurement": "Activity", "setting": "[3]", "value": "inactive"}, {"measurement": "FC", "setting": "[4]", "value": 1.9}, {"measurement": "bioavailability", "setting": "[5]", "value": 26, "unit": "%"}, {"measurement": "half-life", "setting": "[6]", "value": 24, "unit": "min"}, {"measurement": "pEC50", "setting": "[7]", "value": 8.40}, {"measurement": "EC90", "setting": "[7]", "value": 7, "unit": "nM"}, {"measurement": "Activity", "setting": "[8]", "value": "inactive"}, {"measurement": "bioavailability", "setting": "[9]", "value": 32, "unit": "%"}, {"measurement": "Kp", "setting": "[10]", "value": 8.6}, {"measurement": "AUC(0-t) at 24 h", "setting": "[11]", "value": 906, "unit": "ng·h/mL"}, {"measurement": "Vd", "setting": "[12]", "value": 3.9, "unit": "L/kg"}, {"measurement": "pEC50", "setting": "[13]", "value": 8.52}, {"measurement": "EC90", "setting": "[13]", "value": 5, "unit": "nM"}, {"measurement": "bioavailability", "setting": "[14]", "value": 32, "unit": "%"}, {"measurement": "clearance", "setting": "[15]", "value": 26, "unit": "mL/min/kg"}, {"measurement": "Vd", "setting": "[16]", "value": 6.3, "unit": "L/kg"}, {"measurement": "AUC(0-t) at 24 h", "setting": "[17]", "value": 1170, "unit": "ng·h/mL"}, {"measurement": "pEC50", "setting": "[18]", "value": 8.70}, {"measurement": "EC90", "setting": "[18]", "value": 3, "unit": "nM"}, {"measurement": "Cmax", "setting": "[19]", "value": 5090, "unit": "ng/mL"}, {"measurement": "bioavailability", "setting": "[20]", "value": 66, "unit": "%"}, {"measurement": "Vd", "setting": "[21]", "value": 6.7, "unit": "L/kg"}, {"measurement": "EC90", "setting": "[22]", "value": 10000, "unit": "nM"}, {"measurement": "clearance", "setting": "[23]", "value": 58, "unit": "mL/min/kg"}, {"measurement": "EC90", "setting": "[24]", "value": "> 100000", "unit": "nM"}]}
